Reference: ChEMBL document CHEMBL1154122, “A comprehensive study of Sansalvamide A derivatives: The structure-activity relationships of 78 derivatives in two pancreatic cancer cell lines” (2009)
Square brackets hold non-standard residues; d marks the D form. Peptide text beside a SMILES is read from it. * marks the point of attachment. NMeF = CN[C@@H](Cc1ccccc1)C(=O)O; dNMeF = CN[C@H](Cc1ccccc1)C(=O)O; Tic = O=C(O)[C@@H]1Cc2ccccc2CN1; Cha = N[C@@H](CC1CCCCC1)C(=O)O; NMeL = CN[C@@H](CC(C)C)C(=O)O; dNMeL = CN[C@H](CC(C)C)C(=O)O; dNMeV = CN[C@@H](C(=O)O)C(C)C; NMeV = CN[C@H](C(=O)O)C(C)C; Orn = NCCC[C@H](N)C(=O)O; dAbu = CC[C@@H](N)C(=O)O; Abu = CC[C@H](N)C(=O)O; Cbz = O=C(OCc1ccccc1)*; Bn = c1ccc(C*)cc1; Sar = CNCC(=O)O

Key:
[1] = Cytotoxicity against human PL45 cells after 56 hrs by [3H]thymidine uptake assay; type: functional
Method in brief: (§1)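 Cells seeded at 2000–2500/well in DMEM with L-glutamine, 10% FBS and 1% penicillin-streptomycin. […] After 56 h, 3H-thymidine was added for 16 h more (72 h total), then cells were harvested and counted (CPM). Inhibition = 1 − CPM treated/DMSO; IC50 taken from curves, mean and SEM.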

BXPC-3 = experiment: Cytotoxicity against human BxPC3 cells after 56 hrs by [3H]thymidine uptake assay; type: functional; method in brief: as §1

CC(C)C[C@@H]1NC(=O)[C@H](Cc2ccccc2)NC(=O)[C@@H](CO)NC(=O)[C@H](C(C)C)NC(=O)[C@H](CC(C)C)NC1=O (cyclo(FLLV[dS]))
growth inhibition (GI) [1]: 32%
growth inhibition (GI) (BXPC-3): 25%

CC[C@H]1NC(=O)[C@H](CC(C)C)NC(=O)[C@H](CC(C)C)NC(=O)[C@H](Cc2ccccc2)NC(=O)[C@H](CC(C)C)NC1=O (cyclo(FLL[dAbu]L))
growth inhibition (GI) [1]: 12%
growth inhibition (GI) (BXPC-3): 17%

CC(C)C[C@@H]1NC(=O)[C@H](Cc2ccccc2)NC(=O)[C@H](CC(C)C)NC(=O)[C@@H](Cc2ccccc2)NC(=O)[C@H](CC(C)C)NC1=O (cyclo(FLL[dF]L))
growth inhibition (GI) [1]: 33%
growth inhibition (GI) (BXPC-3): 8%

CC(C)C[C@@H]1NC(=O)[C@H](Cc2ccccc2)NC(=O)[C@@H](CC(C)C)N(C)C(=O)[C@@H](C(C)C)N(C)C(=O)[C@H](CC(C)C)NC1=O (cyclo(FLL[dNMeV][dNMeL]))
growth inhibition (GI) [1]: 22%
growth inhibition (GI) (BXPC-3): 0%

CC(C)C[C@@H]1NC(=O)[C@H](Cc2ccccc2)NC(=O)[C@H](CC(C)C)NC(=O)[C@@H](CO)NC(=O)[C@H](CC(C)C)NC1=O (cyclo(FLL[dS]L))
growth inhibition (GI) [1]: 25%
growth inhibition (GI) (BXPC-3): 22%

CC(C)C[C@@H]1NC(=O)[C@H](C(C)C)NC(=O)[C@H](CC(C)C)N(C)C(=O)[C@H](CC(C)C)NC(=O)[C@H](Cc2ccccc2)NC1=O (cyclo(FL[NMeL]VL))
growth inhibition (GI) [1]: 23%
growth inhibition (GI) (BXPC-3): 52%

CC(C)[C@@H]1NC(=O)[C@H](Cc2ccccc2)NC(=O)[C@@H](COCc2ccccc2)NC(=O)[C@H](C(C)C)NC(=O)[C@H](C(C)C)NC1=O (cyclo(FVVV[dS](Bn)))
growth inhibition (GI) [1]: 28%
growth inhibition (GI) (BXPC-3): 17%

CC(C)[C@@H]1NC(=O)[C@H](Cc2ccccc2)NC(=O)[C@@H](CO)NC(=O)[C@H](C(C)C)NC(=O)[C@H](C(C)C)NC1=O (cyclo(FVVV[dS]))
growth inhibition (GI) [1]: 7%
growth inhibition (GI) (BXPC-3): 13%

CC[C@H]1NC(=O)[C@H](C(C)C)NC(=O)[C@H](C(C)C)NC(=O)[C@H](Cc2ccccc2)NC(=O)[C@H](C(C)C)NC1=O (cyclo(FVV[dAbu]V))
growth inhibition (GI) [1]: 32%
growth inhibition (GI) (BXPC-3): 26%

CC(C)[C@@H]1NC(=O)[C@H](Cc2ccccc2)NC(=O)[C@H](C(C)C)NC(=O)[C@@H](COCc2ccccc2)NC(=O)[C@H](C(C)C)NC1=O (cyclo(FVV[dS](Bn)V))
growth inhibition (GI) [1]: 0%
growth inhibition (GI) (BXPC-3): 15%

CC(C)[C@@H]1NC(=O)[C@H](Cc2ccccc2)NC(=O)[C@H](C(C)C)NC(=O)[C@@H](CO)NC(=O)[C@H](C(C)C)NC1=O (cyclo(FVV[dS]V))
growth inhibition (GI) [1]: 18%
growth inhibition (GI) (BXPC-3): 20%

CC(C)[C@@H]1NC(=O)[C@H](Cc2ccccc2)NC(=O)[C@H](C(C)C)NC(=O)[C@@H](C(C)C)NC(=O)[C@H](C(C)C)NC1=O (cyclo(FVV[dV]V))
growth inhibition (GI) [1]: 25%
growth inhibition (GI) (BXPC-3): 11%

CC(C)C[C@@H]1NC(=O)[C@H](C(C)C)NC(=O)[C@H](CCCCNC(=O)OCc2ccccc2)NC(=O)[C@H](CC(C)C)N(C)C(=O)[C@H](Cc2ccccc2)NC1=O (cyclo(F[NMeL]K(Cbz)VL))
growth inhibition (GI) [1]: 36%
growth inhibition (GI) (BXPC-3): 35%

CC(C)C[C@@H]1NC(=O)[C@H](C(C)C)NC(=O)[C@H](CCCCN)NC(=O)[C@H](CC(C)C)N(C)C(=O)[C@H](Cc2ccccc2)NC1=O (cyclo(F[NMeL]KVL))
growth inhibition (GI) [1]: 9%
growth inhibition (GI) (BXPC-3): 11%

CC(C)C[C@@H]1NC(=O)[C@H](C(C)C)N(C)C(=O)[C@H](CC(C)C)NC(=O)[C@H](CC(C)C)N(C)C(=O)[C@H](Cc2ccccc2)NC1=O (cyclo(F[NMeL]L[NMeV]L))
growth inhibition (GI) [1]: 0%
growth inhibition (GI) (BXPC-3): 0%

CC(C)C[C@@H]1NC(=O)[C@H](CC(C)C)N(C)C(=O)[C@H](Cc2ccccc2)NC(=O)[C@H](CC(C)C)N(C)C(=O)[C@H](C(C)C)N(C)C1=O (cyclo(F[NMeL]L[NMeV][NMeL]))
growth inhibition (GI) [1]: 0%
growth inhibition (GI) (BXPC-3): 0%

CC(C)C[C@@H]1NC(=O)CN(C)C(=O)[C@H](Cc2ccccc2)NC(=O)[C@H](C(C)C)NC(=O)[C@@H](C(C)C)NC1=O (cyclo(F[Sar]L[dV]V))
growth inhibition (GI) [1]: 0%
growth inhibition (GI) (BXPC-3): 22%

CC(C)C[C@@H]1NC(=O)[C@H](C(C)C)NC(=O)[C@H](CC(C)C)N(C)C(=O)[C@@H](CC(C)C)NC(=O)[C@H](Cc2ccccc2)NC1=O (cyclo(F[dL][NMeL]VL))
growth inhibition (GI) [1]: 25%
growth inhibition (GI) (BXPC-3): 71%

CC(C)C[C@@H]1NC(=O)[C@@H](Cc2ccccc2)NC(=O)[C@@H](CC(C)C)NC(=O)[C@@H](C(C)C)NC(=O)[C@H](CCCCNC(=O)OCc2ccccc2)NC1=O (cyclo(K(Cbz)[dV][dL][dF]L))
growth inhibition (GI) [1]: 12%
growth inhibition (GI) (BXPC-3): 38%

CC(C)C[C@@H]1NC(=O)[C@@H](Cc2ccccc2)NC(=O)[C@@H](CC(C)C)NC(=O)[C@@H](C(C)C)NC(=O)[C@H](CCCCN)NC1=O (cyclo(K[dV][dL][dF]L))
growth inhibition (GI) [1]: 0%
growth inhibition (GI) (BXPC-3): 28%

CC(C)C[C@@H]1NC(=O)[C@H](CC(C)C)NC(=O)[C@@H]2Cc3ccccc3CN2C(=O)[C@H](CC(C)C)NC(=O)[C@H](C(C)C)NC1=O (cyclo(LLVL[Tic]))
growth inhibition (GI) [1]: 35%
growth inhibition (GI) (BXPC-3): 54%

CC(C)C[C@@H]1NC(=O)[C@H](CC(C)C)NC(=O)[C@@H](Cc2c[nH]c3ccccc23)NC(=O)[C@H](CC(C)C)NC(=O)[C@H](C(C)C)NC1=O (cyclo(LLVL[dW]))
growth inhibition (GI) [1]: 18%
growth inhibition (GI) (BXPC-3): 30%

CC(C)C[C@@H]1NC(=O)[C@H](CC(C)C)NC(=O)[C@@H](Cc2ccc(O)cc2)NC(=O)[C@H](CC(C)C)NC(=O)[C@H](C(C)C)NC1=O (cyclo(LLVL[dY]))
growth inhibition (GI) [1]: 11%
growth inhibition (GI) (BXPC-3): 35%

CC(C)C[C@@H]1NC(=O)[C@H](C(C)C)NC(=O)[C@H](CCCN)NC(=O)[C@H](CC(C)C)NC(=O)[C@@H](Cc2ccc(O)cc2)NC1=O (cyclo(L[Orn]VL[dY]))
growth inhibition (GI) [1]: 0%
growth inhibition (GI) (BXPC-3): 0%

CC(C)C[C@@H]1NC(=O)[C@@H](Cc2ccccc2)NC(=O)[C@H](C(C)C)NC(=O)[C@@H](CC(C)C)NC(=O)[C@@H](CC(C)C)NC1=O (cyclo(L[dL][dL]V[dF]))
growth inhibition (GI) [1]: 21%
growth inhibition (GI) (BXPC-3): 23%

CC[C@@H]1NC(=O)[C@H](CC(C)C)NC(=O)[C@H](CC(C)C)NC(=O)[C@H](Cc2ccccc2)NC(=O)[C@H](CC(C)C)NC1=O (cyclo([Abu]LFLL))
growth inhibition (GI) [1]: 0%
growth inhibition (GI) (BXPC-3): 0%

CC[C@@H]1NC(=O)[C@H](CC(C)C)NC(=O)[C@H](CC(C)C)NC(=O)[C@H](Cc2ccccc2)NC(=O)[C@@H](CC(C)C)NC1=O (cyclo([Abu][dL]FLL))
growth inhibition (GI) [1]: 23%
growth inhibition (GI) (BXPC-3): 34%

CC(C)[C@@H]1NC(=O)[C@H](CC2CCCCC2)NC(=O)[C@H](CO)NC(=O)[C@H](Cc2ccccc2)NC(=O)[C@@H](Cc2ccccc2)N(C)C1=O (cyclo([Cha]V[dNMeF]FS))
growth inhibition (GI) [1]: 11%
growth inhibition (GI) (BXPC-3): 34%

CC(C)C[C@@H]1NC(=O)[C@H](Cc2ccccc2)NC(=O)[C@H](CC(C)C)NC(=O)[C@@H](C(C)C)N(C)C(=O)[C@H](CC2CCCCC2)NC1=O (cyclo([Cha][dNMeV]LFL))
growth inhibition (GI) [1]: 30%
growth inhibition (GI) (BXPC-3): 49%

CC(C)C[C@@H]1NC(=O)[C@H](CC(C)C)NC(=O)[C@H](Cc2ccccc2)N(C)C(=O)[C@H](CC(C)C)NC(=O)[C@H](C(C)C)NC1=O (cyclo([NMeF]LLVL))
growth inhibition (GI) [1]: 30%
growth inhibition (GI) (BXPC-3): 33%

CC(C)C[C@@H]1C(=O)N[C@H](Cc2ccccc2)C(=O)N[C@H](CC(C)C)C(=O)N[C@H](CC(C)C)C(=O)N[C@H](C(C)C)C(=O)N1C (cyclo([dF][dL][dL][dV][dNMeL]))
growth inhibition (GI) [1]: 11%
growth inhibition (GI) (BXPC-3): 30%

CC(C)C[C@@H]1C(=O)N[C@H](CC(C)C)C(=O)N(C)[C@H](C(C)C)C(=O)N[C@H](CC(C)C)C(=O)N[C@H](Cc2ccccc2)C(=O)N1C (cyclo([dF][dNMeL][dL][dNMeV][dL]))
growth inhibition (GI) [1]: 0%
growth inhibition (GI) (BXPC-3): 25%

CC(C)C[C@@H]1NC(=O)[C@H](C(C)C)NC(=O)[C@H](CC(C)C)N(C)C(=O)[C@@H](CC(C)C)NC(=O)[C@@H](Cc2ccccc2)NC1=O (cyclo([dL][NMeL]VL[dF]))
growth inhibition (GI) [1]: 59%
growth inhibition (GI) (BXPC-3): 58%
